Assay [1] concerns Neisseria gonorrhoeae. Kind of assay: microbe, parasite or virus in culture. The settings on record: 24 h.
Assay [2] relates to Neisseria gonorrhoeae. The assay is described as follows: Antimicrobial activity against Neisseria gonorrhoeae clinical isolates harboring PBP2 XXXV pattern, deletion of nucleotide A from […] promoter, MAST 546 after 24 hrs by agar dilution method. The format is functional. The procedure, abridged:
(§1)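 Ontario clinical isolates grown on GC agar plus 1% defined growth supplement, 37°C, 5% CO2, 20 to 24 h, subcultured twice before testing. MICs by agar dilution per CLSI guidelines. QC strains: ATCC 49226 and 2008 WHO panel strains F, G, K, L, N, O, P. Genotypes deduced by PCR and sequencing of ponA, penA, porB, mtrR and its promoter.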
(In agar dilution, organisms are placed on agar that contains the substance at set levels.)

Assay [3] concerns Neisseria gonorrhoeae. Kind of assay: Antimicrobial activity against Neisseria gonorrhoeae clinical isolates assessed as percent susceptible isolates after 24 hrs by agar dilution method. The format is functional.
For assay [4], the system named is Neisseria gonorrhoeae. Kind of assay: Antimicrobial activity against Neisseria gonorrhoeae clinical isolates harboring porB G120K, A121D mutant gene, PBP1 L421P mutant gene, PBP2 XXXVIII pattern, deletion of nucleotide A from […] promoter, MAST 3158 after 24 hrs by agar dilution method. It is filed as functional. The procedure, abridged: as §1
Assay [5] has as its system Neisseria gonorrhoeae. Kind of assay: Antimicrobial activity against Neisseria gonorrhoeae clinical isolates harboring PBP1 L421P mutant gene, PBP2 XXXVII pattern, deletion of nucleotide A from […] promoter, MtrR G45D mutant MAST 299 after 24 hrs by agar dilution method. It is filed as functional. The procedure, abridged: as §1
In assay [6] the test system is Neisseria gonorrhoeae. The assay is described as follows: Antimicrobial activity against Neisseria gonorrhoeae clinical isolates assessed as percent resistant isolates after 24 hrs by agar dilution method. It is filed as functional.
In assay [7] the test system is Neisseria gonorrhoeae. The assay is described as follows: Antimicrobial activity against Neisseria gonorrhoeae clinical isolates harboring porB G120K, A121D mutant gene, PBP1 L421P mutant gene, PBP2 XXXVIII pattern, deletion of nucleotide A from […] promoter, MAST 3570 after 24 hrs by agar dilution method. It is filed as functional. The procedure, abridged:
as §1

The subject of assay [8] is Neisseria gonorrhoeae. The assay is described as follows: Antimicrobial activity against Neisseria gonorrhoeae clinical isolates harboring PBP2 XXXVIII pattern, deletion of nucleotide A from […] promoter, MAST 3553 after 24 hrs by agar dilution method. The format is functional. The procedure, abridged: as §1
For assay [9], the system named is Neisseria gonorrhoeae. Kind of assay: Antimicrobial activity against Neisseria gonorrhoeae clinical isolates harboring porB G120K, A121D mutant gene, PBP1 L421P mutant gene, PBP2 XXXIV pattern, deletion of nucleotide A from […] promoter, MAST 225 after 24 hrs by agar dilution method. It is filed as functional. The procedure, abridged:
as §1

In assay [10] the test system is Neisseria gonorrhoeae. The assay is described as follows: Antimicrobial activity against Neisseria gonorrhoeae clinical isolates after 24 hrs by agar dilution method. It is filed as functional.
The test system of assay [11] is Neisseria gonorrhoeae. The assay is described as follows: Antimicrobial activity against Neisseria gonorrhoeae clinical isolates harboring porB G120K, A121D mutant gene, PBP1 L421P mutant gene, PBP2 XXXVIII pattern, insertion of nucleotide T from […] promoter, MAST 3158 after 24 hrs by agar dilution method. It is filed as functional. The procedure, abridged: as §1

For assay [12], the system named is Neisseria gonorrhoeae. The assay is described as follows: Antimicrobial activity against Neisseria gonorrhoeae clinical isolates harboring porB G120K, A121D mutant gene, PBP1 L421P mutant gene, PBP2 XXXVIII pattern, deletion of nucleotide A from […] promoter, MAST 3563 after 24 hrs by agar dilution method. It is filed as functional. The procedure, abridged:
as §1

Assay [13] concerns Neisseria gonorrhoeae. The assay is described as follows: Antimicrobial activity against Neisseria gonorrhoeae clinical isolates harboring PBP2 XXXIV pattern, MAST 51 after 24 hrs by agar dilution method. It is filed as functional. The procedure, abridged:
as §1

Assay [14] relates to Neisseria gonorrhoeae. Kind of assay: Antimicrobial activity against Neisseria gonorrhoeae clinical isolates harboring porB A121S mutant gene, PBP1 L421P mutant gene, PBP2 XXXVIII pattern, deletion of nucleotide A from […] promoter, MAST 3116 after 24 hrs by agar dilution method. The format is functional. The procedure, abridged:
as §1

In assay [15] the test system is Neisseria gonorrhoeae. The assay is described as follows: Antimicrobial activity against Neisseria gonorrhoeae clinical isolates harboring porB G120K, A121D mutant gene, PBP2 XXXVI pattern, deletion of nucleotide A from […] promoter, MAST 3596 after 24 hrs by agar dilution method. It is filed as functional. The procedure, abridged:
as §1

The subject of assay [16] is Neisseria gonorrhoeae. Kind of assay: Antimicrobial activity against Neisseria gonorrhoeae clinical isolates harboring porB G120K, A121D mutant gene, PBP2 XXXVIII pattern, deletion of nucleotide A from […] promoter, MAST 3158 after 24 hrs by agar dilution method. It is filed as functional. The procedure, abridged: as §1

Each structure is given as a SMILES string. In brackets after ≈: the same amount, converted by molar mass. A value given as a limit tells only on which side of the number the result lay.

Turning to `CC[C@H]1OC(=O)[C@H](C)[C@@H](O[C@H]2C[C@@](C)(OC)[C@@H](O)[C@H](C)O2)[C@H](C)[C@@H](O[C@@H]2O[C@H](C)C[C@H](N(C)C)[C@H]2O)[C@](C)(O)C[C@@H](C)CN(C)[C@H](C)[C@@H](O)[C@]1(C)O` [AZITHROMYCIN], the MIC with Neisseria gonorrhoeae [1] was 0.25 µg/mL (≈ 0.334 µM).
As usually defined, the MIC50 is the lowest concentration that inhibits either 50% of growth or 50% of the strains tested, depending on the study. A low value points to greater potency. Broadly, the MIC90 is the lowest concentration that inhibits either 90% of growth or 90% of the strains tested, depending on the study. A low value points to higher susceptibility. Regarding `C=CC1=C(C(=O)O)N2C(=O)[C@@H](NC(=O)/C(=N\OCC(=O)O)c3csc(N)n3)[C@H]2SC1` [CEFIXIME], the MIC against Neisseria gonorrhoeae [2] was determined as 0.125 µg/mL (≈ 0.276 µM); in the assay on Neisseria gonorrhoeae [4], 0.125 µg/mL (≈ 0.276 µM); against Neisseria gonorrhoeae [5], 0.25 µg/mL (≈ 0.551 µM); in the assay with Neisseria gonorrhoeae [7] it was 0.125 µg/mL (≈ 0.276 µM); in the assay with Neisseria gonorrhoeae [8] it was 0.125 µg/mL (≈ 0.276 µM); in the assay with Neisseria gonorrhoeae [9], 0.25 µg/mL (≈ 0.551 µM). For the same molecule, the MIC amounted to 0.125 µg/mL (≈ 0.276 µM) against Neisseria gonorrhoeae [11]; 0.125 µg/mL (≈ 0.276 µM) with Neisseria gonorrhoeae [12]; 0.125 µg/mL (≈ 0.276 µM) against Neisseria gonorrhoeae [13]; 0.125 µg/mL (≈ 0.276 µM) against Neisseria gonorrhoeae [14]; 0.125 µg/mL (≈ 0.276 µM) in the assay with Neisseria gonorrhoeae [15]; 0.25 µg/mL (≈ 0.551 µM) against Neisseria gonorrhoeae [16]. The Activity in the assay with Neisseria gonorrhoeae [3] is 100%; in the assay with Neisseria gonorrhoeae [6], 0%. For the same molecule, in the assay on Neisseria gonorrhoeae [10], the MIC50 was not above 0.03 µg/mL. The molecule also came in with an MIC90 in the assay on Neisseria gonorrhoeae [10] not above 0.03 µg/mL.
On to `CN[C@@H]1[C@H](O)[C@H](NC)[C@H]2O[C@@]3(O)C(=O)C[C@@H](C)O[C@H]3O[C@@H]2[C@H]1O` [SPECTINOMYCIN], for which, in the assay with Neisseria gonorrhoeae [3], the Activity is recorded as 100%. Also, the Activity in the assay with Neisseria gonorrhoeae [6] is 0%. In the assay with Neisseria gonorrhoeae [10], this molecule displayed an MIC50 not above 32 µg/mL and an MIC90 not above 32 µg/mL.
`CN(C)[C@@H]1C(O)=C(C(N)=O)C(=O)[C@@]2(O)C(O)=C3C(=O)c4c(O)cccc4[C@@](C)(O)[C@H]3C[C@@H]12` [TETRACYCLINE]: the Activity with Neisseria gonorrhoeae [3] is given as 27.5%; in the assay on Neisseria gonorrhoeae [6], 25.5%. The molecule also had an MIC50 in the assay with Neisseria gonorrhoeae [10] of 0.5 µg/mL (≈ 1.13 µM). This molecule had an MIC90 against Neisseria gonorrhoeae [10] of 2 µg/mL (≈ 4.5 µM).
Consider `CC1(C)S[C@@H]2[C@H](NC(=O)Cc3ccccc3)C(=O)N2[C@H]1C(=O)O` [PENICILLIN G], for which the MIC against Neisseria gonorrhoeae [2] was 1 µg/mL (≈ 2.99 µM); in the assay on Neisseria gonorrhoeae [4] it was 1 µg/mL (≈ 2.99 µM); in the assay on Neisseria gonorrhoeae [5], 2 µg/mL (≈ 5.98 µM); in the assay with Neisseria gonorrhoeae [7] it was 2 µg/mL (≈ 5.98 µM); in the assay on Neisseria gonorrhoeae [8], 0.5 µg/mL (≈ 1.5 µM); against Neisseria gonorrhoeae [9] it was 2 µg/mL (≈ 5.98 µM). Also, the MIC amounted to 1 µg/mL (≈ 2.99 µM) in the assay with Neisseria gonorrhoeae [11]; 1 µg/mL (≈ 2.99 µM) in the assay on Neisseria gonorrhoeae [12]; 1 µg/mL (≈ 2.99 µM) in the assay on Neisseria gonorrhoeae [13]; 2 µg/mL (≈ 5.98 µM) in the assay with Neisseria gonorrhoeae [14]; 0.5 µg/mL (≈ 1.5 µM) against Neisseria gonorrhoeae [15]; 1 µg/mL (≈ 2.99 µM) against Neisseria gonorrhoeae [16]. Besides, the Activity in the assay on Neisseria gonorrhoeae [3] is reported as 10.7%; in the assay on Neisseria gonorrhoeae [6], 12.1%. The molecule further came in with an MIC50 in the assay with Neisseria gonorrhoeae [10] of 0.25 µg/mL (≈ 0.748 µM). The MIC90 against Neisseria gonorrhoeae [10] is 2 µg/mL (≈ 5.98 µM).
With `CC[C@H]1OC(=O)[C@H](C)[C@@H](O[C@H]2C[C@@](C)(OC)[C@@H](O)[C@H](C)O2)[C@H](C)[C@@H](O[C@@H]2O[C@H](C)C[C@H](N(C)C)[C@H]2O)[C@](C)(O)C[C@@H](C)C(=O)[C@H](C)[C@@H](O)[C@]1(C)O` [ERYTHROMYCIN], in the assay on Neisseria gonorrhoeae [3], the Activity worked out at 77.2%. Moreover, the Activity with Neisseria gonorrhoeae [6] was 22.8%. Besides, in the assay on Neisseria gonorrhoeae [10], the MIC is not above 1 µg/mL, the MIC50 is not above 1 µg/mL and the MIC90 worked out at 2 µg/mL (≈ 2.73 µM).
With `CO/N=C(\C(=O)N[C@@H]1C(=O)N2C(C(=O)O)=C(CSc3nc(=O)c(O)nn3C)CS[C@H]12)c1csc(N)n1` [CEFTRIAXONE], the MIC was 0.125 µg/mL (≈ 0.225 µM) with Neisseria gonorrhoeae [2]; 0.063 µg/mL (≈ 0.114 µM) with Neisseria gonorrhoeae [4]; 0.125 µg/mL (≈ 0.225 µM) with Neisseria gonorrhoeae [5]; 0.063 µg/mL (≈ 0.114 µM) against Neisseria gonorrhoeae [7]; 0.032 µg/mL (≈ 0.0577 µM) against Neisseria gonorrhoeae [8]; 0.125 µg/mL (≈ 0.225 µM) with Neisseria gonorrhoeae [9]. Besides, the MIC in the assay with Neisseria gonorrhoeae [11] stood at 0.063 µg/mL (≈ 0.114 µM); against Neisseria gonorrhoeae [12] it was 0.063 µg/mL (≈ 0.114 µM); in the assay on Neisseria gonorrhoeae [13], 0.063 µg/mL (≈ 0.114 µM); with Neisseria gonorrhoeae [14], 0.063 µg/mL (≈ 0.114 µM); against Neisseria gonorrhoeae [15], 0.125 µg/mL (≈ 0.225 µM); against Neisseria gonorrhoeae [16], 0.125 µg/mL (≈ 0.225 µM). Also, the figures for the Activity in the assay with Neisseria gonorrhoeae [3] and with Neisseria gonorrhoeae [6] were 100% and 0%, respectively. The MIC50 against Neisseria gonorrhoeae [10] was not above 0.03 µg/mL. In addition, the MIC90 against Neisseria gonorrhoeae [10] is not above 0.06 µg/mL.
